# Bioassay records as filed in PubChem.
# An excerpt weighted towards active compounds, which were near 1.4% of everything screened.
# PDI inh: inhibitors of human protein disulfide isomerase | P07237 | PDI insulin aggregation turbidity, A650, 90 min | inhibition, % at 10 µM | hit rate 0.052% among 350,000 | AID 588391;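 active = mean inhibition across replicates of 30% or more, whatever share of single replicates reach that level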
# Target sequence (P07237 whole entry, looked up): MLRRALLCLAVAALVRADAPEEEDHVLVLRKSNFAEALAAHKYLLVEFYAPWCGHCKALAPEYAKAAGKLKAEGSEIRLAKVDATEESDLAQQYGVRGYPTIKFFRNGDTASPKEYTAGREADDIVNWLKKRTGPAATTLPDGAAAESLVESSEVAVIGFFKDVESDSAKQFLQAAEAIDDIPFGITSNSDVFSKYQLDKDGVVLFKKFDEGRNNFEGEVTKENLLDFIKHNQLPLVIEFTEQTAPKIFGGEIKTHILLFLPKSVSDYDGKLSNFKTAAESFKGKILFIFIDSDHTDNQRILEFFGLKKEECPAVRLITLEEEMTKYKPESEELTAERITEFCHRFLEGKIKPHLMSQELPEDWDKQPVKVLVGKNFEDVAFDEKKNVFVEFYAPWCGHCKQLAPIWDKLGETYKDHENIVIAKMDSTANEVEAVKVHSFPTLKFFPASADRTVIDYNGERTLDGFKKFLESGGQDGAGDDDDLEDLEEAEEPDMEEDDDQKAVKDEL
# ERp5 block: inhibitors of human ERp5; ERp5 insulin aggregation, absorbance 650 nm, 90 min; inhibition, % at 9.99 µM; hit rate 0.05% among 350,000; AID 651711;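 active = mean replicate inhibition above about 25%, with every replicate also reaching it, limit read from the data, passing the limit was not always enough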
# INS-1E GSIS act: GLuc luminescence reporter in INS-1E cells, primary screen for activators of glucose-dependent secretion of insulin. INS-1E GLuc reporter insulin secretion, 2-3 h. activation, % at 16.6 µM. hit rate 0.61% among 370,000. AID 743287;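 active = lowest replicate activation of at least 40%, so every replicate reaches that level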;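 note: 0% = median of neutral control wells and 100% = median of IBMX positive control wells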
# FN deposition inh: fibronectin deposition inhibition | AH1F fibroblasts, Alexa488-fibronectin deposition fluorescence, overnight | hit rate 0.086% among 350,000 | inhibition, % at 12.6 µM;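 active = mean inhibition across replicates of 30% or more, regardless of how many single replicates reach that level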;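 note: positive control wells lacked labelled fibronectin entirely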
#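 Schedule: 1 h cell adhesion before compound, then overnight fibronectin incubation; test system: AH1F fibroblast monolayer depositing Alexa488-labelled fibronectin into matrix; quantity: 10000 AH1F cells per well; probe or stimulus: fluorescent fibronectin at 24 nM final; signal: fluorescence, ex 485 nm, em 525 nm; evaluation: percent inhibition as loss of matrix-bound fibronectin fluorescence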
# HIV Env fusion: inhibitors of HIV Env-mediated cell fusion; HeLa-JRFL Env/CEM21 cell fusion, luciferase; inhibition, % at 12.3 µM; hit rate 1.1% among 360,000; AID 651610;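 active = mean replicate inhibition score of at least 50 and every replicate individually at or above 50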;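 note: 0% = plate neutral controls and 100% = maraviroc near 300 nM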
# * marks the source's active call; other numbers are inactive results; ? = inconclusive; . = no result given; ! = not confirmed by another sample; [ ] = dose if it differs, or a comment.
SMILES,PDI inh,ERp5 block,INS-1E GSIS act,FN deposition inh,HIV Env fusion
O=C(C[C@@H]1CC[C@@H](NC(=O)Nc2ccccc2F)[C@H](CO)O1)NCc1ccc(F)cc1,.,-1.7,10.5,.,.
COC(=O)Nc1ccc(S(=O)(=O)N2CCCc3cccc(O)c32)cc1,1.9,5.3,20.6,12.6,-55.5
Cc1cc[n+](CC[n+]2ccc(C)cc2)cc1,1.0,0.5,-3.5,-2.4,-31.1
CS(=O)(=O)N1CCCCC1c1cc(C(=O)Nc2cccc3c2CCCC3)no1 (stereo not given),-4.3,4.2,54.1*,-3.6,-12.1
COc1ccc(C(=O)C2CCCN(C(=O)c3n[nH]c4c3CCCC4)C2)cc1OC (stereo not given),-0.3,-0.8,66.6*,4.4,2.4
CCC1=NN=C(c2ccc(F)cc2)C(c2c[nH]c3ccccc23)N1O (stereo not given),3.9,.,.,1.6,102.9*
CC(=O)c1c(C)[nH]c(C(=O)OCC(=O)Nc2ccc(Cl)c(S(=O)(=O)N(C)C)c2)c1C,-2.5,?,-37.7,2.1,78.8*
O=C(NCC[C@H]1CC[C@@H](NC(=O)Nc2cc(F)ccc2F)[C@H](CO)O1)Nc1ccc(F)cc1,.,0.7,-27.0,.,-6.4[16.7 µM]
C[C@@H]1CN([C@H](C)CO)C(=O)CCCn2nncc2CO[C@H]1CN(C)C(=O)Nc1ccnc(N2CCOCC2)c1,-0.7,5.2,44.8*!,0.7,7.0
Nc1[nH]c(C(=O)c2ccccc2)c(-c2c(F)cccc2F)c1C(=O)c1ccc(Cl)c(Cl)c1,.,5.8,176.6*,-7.7,9.4
C[C@@H]1CN([C@@H](C)CO)C(=O)c2cccc(NS(=O)(=O)c3cccs3)c2O[C@@H]1CN(C)Cc1ccc(Cl)c(Cl)c1,.,1.2,-28.5,.,45.9[16.7 µM]
CCCOC(=O)C1C2C=CC(C3CC23)C1C(=O)OCC(=O)c1ccccc1 (stereo not given),-4.3,.,.,.,61.9*
Cc1cccc(C)c1-n1nnnc1C1(C)CCC(=O)N1Cc1cccs1 (stereo not given),.,-1.7,52.8*,5.9,-13.8
COC(=O)c1ccc(Oc2ccc(C(F)(F)F)cn2)cc1,-5.2,-2.7,56.2*,10.4,9.6
CCC(C)(C)C(=O)O[C@H]1C[C@@H](C)C=C2C=C[C@H](C)[C@H](CC[C@@H]3C[C@@H](O)CC(=O)O3)[C@H]21,2.7,-3.9,.,5.8,67.4*
CCN(CC)S(=O)(=O)c1cccc(NC(=O)Nc2cccc(C(F)(F)F)c2)c1,4.0,.,.,-5.6,118.5*
CC(=O)C1=C(C)N(Cc2ccc(Br)cc2)C(=S)NC1c1cccc(Br)c1 (stereo not given),.,-7.1,-0.2,10.2,?
COc1cc(-c2nnc(-c3cccs3)o2)cc(OC)c1OC,-0.4,.,.,.,.
O=C(COC(=O)Cc1ccc(F)cc1)NCCc1ccccc1,-4.2,0.9,42.7*,6.5,0.8
O=C(c1ccc(C(F)(F)F)cc1)N(CCCn1ccnc1)C(c1ccccn1)c1nc2ccccc2[nH]1 (stereo not given),.,4.4,2.3,-4.6,64.7*
COc1ccc(CCNC(=O)COC(=O)CSc2ccc(C(N)=O)cc2[N+](=O)[O-])cc1OC,8.0,.,46.0*,2.0,.
Cc1cccc(-c2ccc(C3[C@@H]4CN(Cc5cccc(F)c5)C[C@H]3N4)cc2)c1 (stereo not given in full),.,.,70.3*,-13.5,.
Cc1ccc(N2C(=O)N3[C@H](c4ccc(F)cc4)[C@@H]4C(=O)N(C5CCCCC5)C(=O)[C@@H]4[C@]3(Cc3ccccc3)C2=O)cc1,-5.0,-2.7,19.1,-0.7,55.8*
CN(C)CC(=O)N1[C@H](CO)[C@H](c2ccccc2-c2ccc(C(=O)N(C)C)cc2)[C@@H]1C#N,.,-2.8,1.6,-8.5,.
C[C@@H]1CN([C@@H](C)CO)C(=O)c2cc(NS(=O)(=O)c3ccc(F)cc3)ccc2O[C@H]1CN(C)C(=O)NC1CCCCC1,.,1.6,12.6,0.7,-0.3[16.7 µM]
SMILES,PDI inh,ERp5 block,INS-1E GSIS act,FN deposition inh,HIV Env fusion
O=C(C1CCCCC1)N1CCN(c2ccnc3cc(Cl)ccc23)CC1,0.0,.,.,-2.7,56.9*
O=C(Nc1ccc(O)c(-c2nc3ccccc3o2)c1)C1(c2ccc([N+](=O)[O-])cc2)CCCC1,-13.4,.,10.7,6.1,55.1*
O=C(Nc1ccc(O)c(-c2nc3ccccc3o2)c1)C1(c2ccc(Cl)cc2)CCCC1,-4.4,.,2.0,12.8,31.0
O=C(N1CCCCC1)C1(c2ccccc2)CCCCC1,4.5,0.5,.,2.0,13.2
COc1ccc([Si](C)(C)[C@@H]2[C@@H](CCO)O[C@]3(C(=O)N(Cc4ccccc4)c4ccc(N5CCCCC5=O)cc43)[C@H]2C)cc1,.,-2.6,.,.,10.6[16.7 µM]
CCCN(CCC)C(=O)CSc1nc2ccccc2c(=O)n1C1CCCC1,2.4,.,.,-5.6,65.2*
Cc1noc(C)c1S(=O)(=O)N(C)C[C@@H]1Oc2ccc(NC(=O)Nc3ccc(C(F)(F)F)cc3)cc2CC(=O)N([C@@H](C)CO)C[C@H]1C,.,.,-8.5,-18.8,3.3[16.7 µM]
Cn1c(N)c(C(=O)Nc2ccc3ccccc3c2)sc1=S,-4.9,.,85.9*,-6.2,-117.9
COC(=O)C1=C(C)N(Cc2ccc(Cl)cc2)C(=S)NC1c1ccc(F)cc1 (stereo not given),.,-3.3,-38.8,-6.4,24.3
CCOC(=O)c1ccccc1NC(=O)COC(=O)CCCOc1ccccc1,1.3,-1.1,55.9*,-4.0,-14.0
COc1ccccc1S(=O)(=O)N[C@H]1CC[C@@H](CC(=O)N2CCN(C)CC2)O[C@H]1CO,.,0.3,9.4,7.5,57.0*[16.7 µM]
COc1ccc(NC(=O)Nc2ccc3c(c2)C(=O)N([C@H](C)CO)C[C@H](C)[C@@H](CN(C)S(=O)(=O)c2ccccc2)OCCCC[C@H](C)O3)cc1,.,0.0,5.8,-1.4,-26.8[16.7 µM]
Cc1ccc(CNC(=O)C2CCCN(C(=O)Nc3ccc(F)cc3)C2)cc1 (stereo not given),7.7,0.8,-17.4,19.1,-6.2
O=S(=O)(c1ccc(F)cc1)N1CCCCN2[C@H](CO)[C@@H](c3ccc(-c4ccccc4F)cc3)[C@@H]2C1,.,4.3,.,.,.
CCOC(=O)C1=C[C@@H](CC)N(S(=O)(=O)c2ccc(C)cc2)[C@H]1c1ccccc1,.,2.4,-5.7,-5.5,-0.6
CCOc1ccc(C(=O)NCC(=O)OCCCC(=O)c2ccc(F)cc2)cc1OCC,-7.0,-16.7,44.8*,-1.1,.
Cc1ccc(S(=O)(=O)N2[C@@H](c3cccc(Cl)c3)C(C(=O)OC(C)(C)C)=CC[C@H]2c2cccc(Cl)c2)cc1,.,-5.2,-2.9,-9.2,12.9
Cc1ccc(S(=O)(=O)NC(C)(C)CSc2nnc(Nc3ccccc3)s2)cc1,15.0,.,.,0.0,57.5*
Cc1ccc(N(C)S(=O)(=O)c2cccc(C(=O)N(C)Cc3cnn(-c4ccccc4)c3)c2)cc1,0.7,5.9,-39.8,3.2,63.4*
O=C(Cc1ccccn1)NCC[C@@H]1CC[C@@H](NS(=O)(=O)c2ccc(F)cc2)[C@@H](CO)O1,.,-0.6,2.5,.,15.0[16.7 µM]
CC(C)Nc1ncnc2ccc(Br)cc12,-8.9,-3.0,-26.6,12.7,55.1*
CC(C)C(=O)Nc1ccc2c(c1)C(=O)N(C)[C@H]1CC[C@H](CC(=O)NCCc3ccccc3)O[C@H]1CO2,.,.,0.4,0.5,-3.2[16.7 µM]
CC[C@]12c3[nH]c4ccc(Cl)cc4c3CCN1C(=O)[C@@H](CC(=O)NCC13CC4CC(CC(C4)C1)C3)C[C@@H]2C(=O)N1CCN(C(=O)C2CC2)CC1,1.8,4.2,-20.6,.,57.7*
CCn1c(C(=O)N2CCCC(C(=O)NCCc3ccc(C)cc3)C2)cc2sccc21 (stereo not given),-2.1,.,-30.6,.,.
CCCNC(=O)N1[C@H](C#N)[C@H](c2ccc(-c3cccc(OC)c3)cc2)[C@@H]1CO,.,0.6,.,.,58.2*[16.7 µM]
O=C(CSc1nc(-c2ccccc2)c(-c2ccccc2)[nH]1)NCc1ccco1,-0.3,.,-31.7,4.4,69.6*
C[C@H](CO)N1C[C@H](C)[C@H](CN(C)S(=O)(=O)c2cn(C)cn2)Oc2ncc(C#Cc3ccccc3)cc2C1=O,.,36.2*,.,.,12.4[16.7 µM]
C[C@H](CO)N1C[C@H](C)[C@@H](CN(C)C(=O)C2CCCCC2)Oc2ncc(C#CCc3ccccc3)cc2C1=O,.,2.8,10.0,.,-19.5[16.7 µM]
CC(C)NC(=O)Nc1ccc2c(c1)C(=O)N([C@@H](C)CO)C[C@H](C)[C@@H](CN(C)Cc1ccc(C(F)(F)F)cc1)OCCCC[C@H](C)O2,.,-1.8,-21.3,1.6,-11.5[16.7 µM]
CN(c1ccc(OCC(=O)OCC(=O)Nc2ccc(F)cc2)cc1)S(=O)(=O)c1ccc(Cl)cc1,-0.1,4.6,3.3,-1.3,-25.8
